Laboratory results published in paper PMC5943194 (Environmental science and pollution research international, 2017).
Entries after “also recorded” stand apart in the source; their conditions may differ.

Experiments:
[1] = tested on: AR target gene PSA mRNA in LNCaP cells; experiment: Suppression of DHT-induced PSA mRNA in LNCaP cells; assay type: cell-based, human; details: 25 μM, 24-h co-exposure to 1 nM DHT
Method in brief: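 LNCaP cells (passages 4–6) were grown in RPMI-1640 with 10% FBS, then moved to phenol red-free RPMI-1640 with 5% dextran/charcoal-treated serum. After 24 h in fresh medium they were co-treated for 24 h with test compound and DHT (1 nM). PSA mRNA was measured by qRT-PCR (PBGD reference, comparative Ct) and expressed relative to DHT alone. Three independent experiments, n=6.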

estrogen receptor (ER) [2] = molecular target: T1, estrogen receptor (ER) (Homo sapiens, UniProt P03372); experiment: ER-CALUX assay, ER-agonistic activity; assay type: cell-based; details: T47D.Luc cells, 24 h; for ER-agonistic Response at 10 μM (% of E2max): relative to E2 (15 pM)
Method in brief: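 T47D.Luc cells (passages 22–25) stably carry pEREtataLuc and were exposed in phenol red-free DMEM/F12 with 5% charcoal/dextran FBS. Cells were seeded at 20,000 cells/cm2 and dosed 24 h later with test compound in DMSO for 24 h. They were then lysed (10 mM Tris, 2 mM DTT, 2 mM EGTA, pH 7.8) and luciferase measured. RLU minus DMSO control gave fold induction relative to E2 (15 pM) maximum.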

[3] = tested on: ER target gene TFF1 mRNA in MCF-7 cells; experiment: Modulation of E2-induced TFF1 mRNA in MCF-7 cells; assay type: cell-based, human; details: 25 μM, 24 h, co-exposure with E2
Method in brief: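 MCF-7 cells (passages 15–18) in phenol red-free DMEM/F12 with 5% charcoal/dextran FBS were co-exposed for 24 h to test compound (25 μM) plus E2 (5 pM). TFF1 mRNA was measured by qRT-PCR: RT 50°C 20 min, 95°C 15 min, then 40 cycles of 95°C 15 s/60°C 60 s. PBGD was the reference gene, with comparative Ct analysis. Three independent experiments, n=6.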

estrogen receptor (ER) [4] = molecular target: T1, estrogen receptor (ER); experiment: ER-CALUX assay, ER-antagonistic activity, co-exposure with E2; assay type: cell-based; details: T47D.Luc cells, 24 h; for ER-antagonistic Response at 25 μM (% of E2 response): in the presence of E2 (5 pM); for Modulation of E2-dependent induction of luciferase activity, in words: combined exposure with E2 (5 pM)
Method in brief: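 ER-CALUX in T47D.Luc cells (passages 22–25) kept in phenol red-free DMEM/F12 with 5% charcoal/dextran FBS. Test compound in DMSO was co-exposed with E2 (5 pM) for 24 h, then cells were lysed at pH 7.8 and luciferase read. IC25/IC50 are concentrations inhibiting E2-induced luciferase by 25/50%, calculated from full dose-response curves. Three independent experiments in triplicate.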

ER = details: ref Hamers et al. 2011; cited from earlier work
AR = details: ref Hamers et al. 2011; cited from earlier work
[5] = tested on: all cell lines (T47D.Luc, MCF-7, LNCaP, HepaRG); experiment: Cytotoxicity, neutral red assay; assay type: cell-based, human; details: up to 25 μM concentration
RyRs = details: ref Pessah et al. 2009; cited from earlier work
[6] = tested on: PXR-dependent CYP3A4 mRNA in HepaRG cells; experiment: PXR-agonistic response: induction of CYP3A4 mRNA in differentiated HepaRG cells; assay type: cell-based, human; details: 24 h
Method in brief: (§1)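 Differentiated HepaRG cells (passages 7–9) were grown 14 days in growth medium, then 14 days in differentiation medium, and returned to growth medium 3 days before a 24 h exposure to test compound (0.01–25 μM). CYP2B6 and CYP3A4 mRNA were measured by qRT-PCR (PBGD reference, comparative Ct) relative to PB (2 mM) and RIF (50 μM), respectively. EC25/EC50 were taken from dose-response curves.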

[7] = tested on: ER target gene TFF1 mRNA in MCF-7 cells; experiment: Induction of TFF1 mRNA in MCF-7 cells; assay type: cell-based, human; details: 25 μM, 24 h
Method in brief: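 MCF-7 cells (passages 15–18) were moved to phenol red-free DMEM/F12 with 5% charcoal/dextran FBS and 1% non-essential amino acids. After 24 h in fresh medium they were treated for 24 h with 25 μM test compound. TFF1 mRNA was quantified by one-step qRT-PCR (PBGD reference, comparative Ct) and expressed relative to maximal induction by E2 (15 pM). Three independent experiments, n=6.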

[8] = tested on: CAR-dependent CYP2B6 mRNA in HepaRG cells; experiment: CAR-agonistic response: induction of CYP2B6 mRNA in differentiated HepaRG cells; assay type: cell-based, human; details: CYP2B6 mRNA, HepaRG, 24 h, relative to PB (2 mM)
Method in brief: as §1

[9] = tested on: CYP2B6 mRNA (CAR-dependent); experiment: as above; assay type: cell-based, human; details: human, differentiated HepaRG cells
Method in brief: as §1

[10] = CYP3A4 mRNA, relative to RIF (50 μM)

T1 sequence (P03372 whole entry): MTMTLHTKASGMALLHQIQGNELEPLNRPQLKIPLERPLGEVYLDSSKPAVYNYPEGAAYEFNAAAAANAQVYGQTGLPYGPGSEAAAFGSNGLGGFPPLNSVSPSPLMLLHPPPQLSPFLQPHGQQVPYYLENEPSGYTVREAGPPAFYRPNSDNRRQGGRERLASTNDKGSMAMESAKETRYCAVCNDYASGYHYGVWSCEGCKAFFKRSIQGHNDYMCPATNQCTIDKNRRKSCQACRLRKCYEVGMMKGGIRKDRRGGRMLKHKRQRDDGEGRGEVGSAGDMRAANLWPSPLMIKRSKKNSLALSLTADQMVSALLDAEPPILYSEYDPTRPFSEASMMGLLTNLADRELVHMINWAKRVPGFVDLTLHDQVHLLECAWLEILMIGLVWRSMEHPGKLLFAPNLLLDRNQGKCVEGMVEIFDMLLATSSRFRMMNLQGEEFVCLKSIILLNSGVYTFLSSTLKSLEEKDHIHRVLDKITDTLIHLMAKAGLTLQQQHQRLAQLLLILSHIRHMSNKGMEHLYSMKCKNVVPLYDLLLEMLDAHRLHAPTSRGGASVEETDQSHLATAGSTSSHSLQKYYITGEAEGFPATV

SMILES	Antiandrogenic activity (suppression of DHT-induced PSA mRNA), in words [1]	ER-mediated activity (induction of luciferase), in words (estrogen receptor (ER) [2])	ER-agonistic Response at 10 μM (% of E2max) (estrogen receptor (ER) [2])	Effect on E2-induced TFF1 gene expression, in words [3]	ER-antagonistic Response at 25 μM (% of E2 response) (estrogen receptor (ER) [4])	ER activity in luciferase reporter gene assays, in words (ER)	AR activity in luciferase reporter gene assays, in words (AR)	Cytotoxicity [5]	Activity towards RyR, in words (RyRs)	PXR-agonistic Maximum response at 25 μM (% of RIF max) [6, 10]	Modulation of E2-dependent induction of luciferase activity, in words (estrogen receptor (ER) [4])	Estrogenicity (TFF1 mRNA induction), in words [7]	CAR-agonistic Maximum response at 5 μM (% of PB max) [8]	CAR-agonistic response EC25 [8]	EC50 at 24 h [9]	PXR-dependent CYP3A4 mRNA induction, in words [6]	PXR-agonistic response EC25 [6, 10]
Clc1ccc(Cl)c(-c2c(Cl)ccc(Cl)c2Cl)c1Cl (racemic) [(±)-PCB 136, 2,2',3,3',6,6'-hexachlorobiphenyl]	significant antiandrogenic activity	intermediate effect	63 % of E2max	significantly potentiated the E2-induced TFF1 gene expression	81 % of E2 response	ER-agonistic	AR-antagonistic	no cytotoxicity was observed	–	–	–	–	–	–	–	–	–
Clc1ccc(Cl)c(-c2c(Cl)ccc(Cl)c2Cl)c1Cl [(+)-PCB 136, 2,2',3,3',6,6'-hexachlorobiphenyl]	–	estrogenic; also recorded: strong ER-mediated activity	89 % of E2max	significantly potentiated the E2-induced TFF1 gene expression	123 % of E2 response	–	–	–	no significant activity towards the RyR	17 % of RIF max	slightly potentiated E2-dependent induction of luciferase activity	relatively high estrogenicity	38 % of PB max	1.0 µM	6.6 µM	–	–
Clc1ccc(Cl)c(-c2c(Cl)ccc(Cl)c2Cl)c1Cl [(−)-PCB 136, 2,2',3,3',6,6'-hexachlorobiphenyl]	–	did not induce a significant increase of luciferase activity	27 % of E2max	inactive	27 % of E2 response	–	–	–	activate RyRs	38 % of RIF max	exhibited antiestrogenic effects, especially at higher concentrations	–	51 % of PB max	0.7 µM	–	significantly more potent inducer of PXR activity than (+)-PCB 136; also recorded: significantly more potent inducer of CYP3A4 mRNA than (+)-PCB 136	7.4 µM
